≈ marks a conversion by molar mass, not a printed value.
Legend:
Aeromonas hydrophila = assay: Antibacterial activity against Aeromonas hydrophila OCC 778 after 18 hrs; format: functional; settings: OCC 778, 18 h
How it was run: (§1)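 Broth microdilution in Nutrient Broth No. 2; stocks in ethanol diluted to 0.01–128 µg/ml (triclosan) or 0.25–256 µg/ml (glycosides). Overnight 37 °C NB2 cultures diluted 1 in 10^4 in saline and added to the dilutions. Incubation at 37 °C with agitation, OD read every 15 min; MIC is the lowest concentration preventing any OD rise after 18 h.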

Citrobacter freundii [1] = assay: Antibacterial activity against Citrobacter freundii OCC 851 after 18 hrs; format: functional; settings: OCC 851, 18 h; how it was run: as §1
Cronobacter sakazakii = assay: Antibacterial activity against Cronobacter sakazakii 29544 after 18 hrs; format: functional; settings: Cronobacter sakazakii, 29544, 18 h; how it was run: as §1
Klebsiella aerogenes [2] = assay: Antibacterial activity against Enterobacter aerogenes ATCC 13048 after 18 hrs; format: functional; settings: ATCC 13048, 18 h; how it was run: as §1
[3] = Antibacterial activity against Enterobacter cloacae ATCC 13047 after 18 hrs; format: functional, Enterobacter cloacae subsp. cloacae; settings: ATCC 13047, 18 h; how it was run: as §1
Escherichia coli [4] = assay: Antibacterial activity against Escherichia coli ATCC 8739 after 18 hrs; format: functional; settings: ATCC 8739, 18 h; how it was run: as §1
Escherichia coli [5] = assay: Antibacterial activity against Escherichia coli ATCC 10536 after 18 hrs; format: functional; settings: ATCC 10536, 18 h; how it was run: as §1
Escherichia coli [6] = assay: Antibacterial activity against Escherichia coli ATCC 11775 after 18 hrs; format: functional; how it was run: as §1
Escherichia coli [7] = assay: Antibacterial activity against Escherichia coli ATCC 25922 after 18 hrs; format: functional; settings: ATCC 25922, 18 h; how it was run: as §1
Escherichia coli [8] = assay: Antibacterial activity against Escherichia coli ATCC 35218 after 18 hrs; format: functional; settings: ATCC 35218, 18 h; how it was run: as §1
Escherichia coli [9] = assay: Antibacterial activity against Escherichia coli 700728 after 18 hrs; format: functional; settings: Escherichia coli, 700728, 18 h; how it was run: as §1
Escherichia coli [10] = assay: Antibacterial activity against Escherichia coli NCTC 13216 after 18 hrs; format: functional; settings: NCTC 13216, 18 h; how it was run: as §1
Escherichia coli [11] = assay: Antibacterial activity against Escherichia coli OCC 122 after 18 hrs; format: functional; settings: OCC 122, 18 h; how it was run: as §1
Escherichia hermannii = assay: Antibacterial activity against Escherichia hermannii 33650 after 18 hrs; format: functional; settings: Atlantibacter hermannii, 33650, 18 h; how it was run: as §1
Hafnia alvei = assay: Antibacterial activity against Hafnia alvei 13337 after 18 hrs; format: functional; settings: Hafnia alvei, 13337, 18 h; how it was run: as §1
Klebsiella aerogenes [12] = assay: Antibacterial activity against Klebsiella aerogenes NCTC 8167 after 18 hrs; format: functional; settings: NCTC 8167, 18 h; how it was run: as §1
Klebsiella pneumoniae [13] = assay: Antibacterial activity against Klebsiella pneumoniae ATCC 10031 after 18 hrs; format: functional; settings: ATCC 10031, 18 h; how it was run: as §1
Proteus mirabilis = assay: Antibacterial activity against Proteus mirabilis ATCC 12453 after 18 hrs; format: functional; settings: ATCC 12453, 18 h; how it was run: as §1
Proteus vulgaris = assay: Antibacterial activity against Proteus vulgaris OCC 195 after 18 hrs; format: functional; settings: OCC 195, 18 h; how it was run: as §1
Pseudomonas aeruginosa = assay: Antibacterial activity against Pseudomonas aeruginosa ATCC 27853 after 18 hrs; format: functional; settings: ATCC 27853, 18 h; how it was run: as §1
Klebsiella pneumoniae [14] = assay: Antibacterial activity against Klebsiella pneumoniae ATCC 13883 after 18 hrs; format: functional; settings: ATCC 13883, 18 h; how it was run: as §1
Citrobacter freundii [15] = assay: Antibacterial activity against Citrobacter freundii 8090 after 18 hrs; format: functional; settings: Citrobacter freundii, 8090, 18 h; how it was run: as §1
Serratia marcescens = assay: Antibacterial activity against Serratia marcescens OCC 217 after 18 hrs; format: functional; settings: OCC 217, 18 h; how it was run: as §1
Bacillus cereus = assay: Antibacterial activity against Bacillus cereus ATCC 14579 after 18 hrs; format: functional; settings: ATCC 14579, 18 h; how it was run: as §1
Bacillus subtilis = assay: Antibacterial activity against Bacillus subtilis NCTC 10073 after 18 hrs; format: functional; settings: NCTC 10073, 18 h; how it was run: as §1
Enterococcus faecalis [16] = assay: Antibacterial activity against Enterococcus faecalis ATCC 29212 after 18 hrs; format: functional; settings: ATCC 29212, 18 h; how it was run: as §1
Enterococcus faecalis [17] = assay: Antibacterial activity against Enterococcus faecalis ATCC 33186 after 18 hrs; format: functional; settings: ATCC 33186, 18 h; how it was run: as §1
Enterococcus faecium = assay: Antibacterial activity against Enterococcus faecium ATCC 19434 after 18 hrs; format: functional; settings: ATCC 19434, 18 h; how it was run: as §1

- MIC (Aeromonas hydrophila): > 256 µg/mL
- MIC (Citrobacter freundii [1]): 64 µg/mL (≈ 142 µM)
- MIC (Cronobacter sakazakii): 64 µg/mL (≈ 142 µM)
- MIC (Klebsiella aerogenes [2]): 64 µg/mL (≈ 142 µM)
- MIC [3]: 16 µg/mL (≈ 35.4 µM)
- MIC (Escherichia coli [4]): 8 to 64 µg/mL (≈ 17.7 to 142 µM)
- MIC (Escherichia coli [5]): 8 to 64 µg/mL (≈ 17.7 to 142 µM)
- MIC (Escherichia coli [6]): 8 to 64 µg/mL (≈ 17.7 to 142 µM)
- MIC (Escherichia coli [7]): 8 to 64 µg/mL (≈ 17.7 to 142 µM)
- MIC (Escherichia coli [8]): 8 to 64 µg/mL (≈ 17.7 to 142 µM)
- MIC (Escherichia coli [9]): 8 to 64 µg/mL (≈ 17.7 to 142 µM)
- MIC (Escherichia coli [10]): 8 to 64 µg/mL (≈ 17.7 to 142 µM)
- MIC (Escherichia coli [11]): 8 to 64 µg/mL (≈ 17.7 to 142 µM)
- MIC (Escherichia hermannii): 16 µg/mL (≈ 35.4 µM)
- MIC (Hafnia alvei): 4 µg/mL (≈ 8.86 µM)
- MIC (Klebsiella aerogenes [12]): 32 µg/mL (≈ 70.8 µM)
- MIC (Klebsiella pneumoniae [13]): 0.5 µg/mL (≈ 1.11 µM)
- MIC (Proteus mirabilis): 16 µg/mL (≈ 35.4 µM)
- MIC (Proteus vulgaris): 64 µg/mL (≈ 142 µM)
- MIC (Pseudomonas aeruginosa): > 256 µg/mL
- MIC (Klebsiella pneumoniae [14]): 0.5 µg/mL (≈ 1.11 µM)
- MIC (Citrobacter freundii [15]): 64 µg/mL (≈ 142 µM)
- MIC (Serratia marcescens): > 256 µg/mL
- MIC (Bacillus cereus): 256 µg/mL (≈ 567 µM)
- MIC (Bacillus subtilis): 256 µg/mL (≈ 567 µM)
- MIC (Enterococcus faecalis [16]): 16 µg/mL (≈ 35.4 µM)
- MIC (Enterococcus faecalis [17]): 16 µg/mL (≈ 35.4 µM)
- MIC (Enterococcus faecium): > 256 µg/mL
SMILES: OC[C@H]1O[C@@H](Oc2cc(Cl)ccc2Oc2ccc(Cl)cc2Cl)[C@H](O)[C@@H](O)[C@@H]1O
